# Results gathered from unrelated publications.
# Target: Serine/threonine-protein kinase 10 (STK10, Homo sapiens, UniProt O94804)
Compound,effect on,action,method,cell line,tested at,endpoint,value
COc1cc(Cl)c(C(=O)N[C@@H](CN[C@H]2CC[C@@H](N)CC2)Cc2ccc(C#N)cc2)cc1-c1ccc(CN[C@H](C)c2ccc(C)cc2)o1,enzyme activity,inhibitor,,,1 µM,remaining activity,110%
CC(C)c1ccc(NC(=O)c2cccs2)c(-c2nc3ccccc3[nH]c2=O)c1,enzyme activity,inhibitor,,,1 µM,activity vs control,103%
CCN1CCN(Cc2ccc(NC(=O)c3ccc(C)c(/C=C/c4cnc5[nH]ccc5c4OC)c3)cc2C(F)(F)F)CC1,target engagement in cells,inhibitor,chemoproteomics,A-375,0.5 µM,inhibition,-69.1%
CN([C@@H]1CCc2c(CC(=O)O)c3ccccc3n2C1)S(=O)(=O)c1ccc(F)cc1,cell-free assay,,competition with immobilised ligand,,1 µM,remaining binding,100%
Cc1ccc(Nc2nccc(N(C)c3ccc4c(C)n(C)nc4c3)n2)cc1S(N)(=O)=O,enzyme activity,inhibitor,,,0.5 µM,remaining activity,50.1%
FC(F)(F)c1ccc2c(c1)nc(-c1cccnc1)n2C1CC1,cell-free assay,,competition with immobilised ligand,,1 µM,remaining binding,100%
O=C1NC(=O)c2cc(Nc3ccc(F)cc3)c(Nc3ccc(F)cc3)cc21,cell-free assay,,,,0.5 µM,remaining signal,79.2%
CCCS(=O)(=O)Nc1ccc(F)c(C(=O)c2c[nH]c3ncc(-c4ccc(Cl)cc4)cc23)c1F,enzyme activity,inhibitor,,,1 µM,inhibition,< 10%
Cc1ccc(NC(=O)c2ccc(C)c(C(F)(F)F)c2)cc1C#Cc1nn(C2CCC(O)CC2)c2ncnc(N)c12 (centres unmarked),cell-free assay,,,,10 µM,remaining signal,16%
Cc1sc(C(=O)NC2COC2)cc1-n1cc(NC(=O)Nc2c(F)cccc2Cl)cn1,enzyme activity,inhibitor,,,10 µM,remaining activity,96.4%
CNC(=O)c1cc(Oc2ccc(NC(=O)Nc3ccc(Cl)c(C(F)(F)F)c3)cc2)ccn1,enzyme activity,inhibitor,,,0.3 µM,inhibition,43%
Nc1cnc(N2CCc3cc(S(=O)(=O)Nc4c(F)cc(Cl)cc4F)cc(N4CCCC4=O)c32)nc1,cell-free assay,,competition with immobilised ligand,,1 µM,remaining binding,100%
CC(C)(O)[C@H]1CC[C@H](Nc2ccc3ncc(-c4cccc(C(F)(F)F)c4)n3n2)CC1,enzyme activity,inhibitor,,,1 µM,remaining activity,63.8%
CCOCCn1cc(C(=O)Nc2ccc(-n3nc(-c4cccnc4)cc3C(F)(F)F)cn2)ccc1=O,cell-free assay,,competition with immobilised ligand,,1 µM,remaining binding,100%
CCN(CC)CCNC(=O)c1c(C)[nH]c(/C=C2\C(=O)Nc3ccc(F)cc32)c1C,enzyme activity,inhibitor,,,10 µM,inhibition,83%
CCN1CCN(Cc2ccc(NC(=O)c3ccc(C)c(Oc4ccnc5[nH]ccc45)c3)cc2C(F)(F)F)CC1,target engagement in cells,inhibitor,chemoproteomics,Huh-7,1 µM,inhibition,-148%
C#Cc1cccc(Nc2ncnc3cc(OCCOC)c(OCCOC)cc23)c1,cell-free assay,,,,0.5 µM,remaining signal,20.3%
CNCc1ccccc1-c1csc([C@H](C)Nc2nc(C)nc3cc(OC)c(OC)cc23)c1,cell-free assay,,competition with immobilised ligand,,1 µM,remaining binding,100%
COc1cc2c(N3CCN(C(=O)Nc4ccc(OC(C)C)cc4)CC3)ncnc2cc1OCCCN1CCCCC1,cell-free assay,,,,0.5 µM,remaining signal,95%
Cc1noc([C@H]2C[C@@H](c3ccc(C(F)(F)F)cc3)CN(C(=O)N3CCS(=O)(=O)C3)C2)n1,cell-free assay,,competition with immobilised ligand,,1 µM,remaining binding,100%
Cc1ccc(C(=O)Nc2ccc(CN3CCN(C)CC3)c(C(F)(F)F)c2)cc1C#Cc1cnc2cccnn12,enzyme activity,inhibitor,,,23.5 nM,remaining activity,0.05%
NS(=O)(=O)c1cc(NC(=O)Cc2ccccc2)ccc1Oc1cccc(Cl)c1,cell-free assay,,competition with immobilised ligand,,1 µM,remaining binding,65%
CN1CC(Oc2cnc(C#N)cc2-c2ccn3nc(NC(=O)C4CC4)cc3c2)C1,enzyme activity,inhibitor,,,1 µM,inhibition,30%
